ChEMBL document CHEMBL1759915, “Synthesis and anticancer effects of some novel pyrazolo[3,4-d]pyrimidine derivatives by generating reactive oxygen species in human breast adenocarcinoma cells” (Eur J Med Chem, 2011)
Converted amounts (≈) assume the structure as drawn.

Columns and labels:
MCF7 [1] = test: Effect on SOD level in human MCF7 cells assessed per mg protein at 5 ug/ml after 24 hrs (reference value: 27.61+/- 3.72 U/mg of protein); type: functional
MCF7 [2] = test: Decrease in glutathione peroxidase level in human MCF7 cells; type: functional, cell-based
MCF7 [3] = test: Effect on hydrogen peroxide level in human MCF7 cells assessed per mg protein at 10 ug/ml by Wolf's method after 24 hrs (reference value: 12.50 +/- 1.54 nmol/mg of protein); type: functional
MCF7 [4] = test: Effect on glutathione level in human MCF7 cells assessed per mg protein at 10 ug/ml by Ellman method after 24 hrs (reference value: 39.82 +/- 4.20 nmol/mg of protein); type: functional
MCF7 [5] = test: Effect on glutathione level in human MCF7 cells assessed per mg protein at 20 ug/ml by Ellman method after 24 hrs (reference value: 39.82 +/- 4.20 nmol/mg of protein); type: functional
MCF7 [6] = test: Effect on DNA level in human MCF7 cells assessed per 10 '6 cells at 5 ug/ml after 24 hrs (reference value: 6.80 +/- 0.70 ug/10^6 cells); type: functional
How it was run: (§1)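 After 24 h exposure of MCF-7 cells to compound at 2, 5, 10 or 20 µg/ml at 37 °C, nucleic acids were precipitated from cell homogenates. DNA was extracted and assayed by the Zhou et al. method, and RNA by a kit-derived procedure. Results given per 10⁶ cells as means ± S.E. of four experiments versus untreated control.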

MCF7 [7] = test: Effect on RNA level in human MCF7 cells assessed per 10 '6 cells at 2 ug/ml after 24 hrs (reference value: 11.50 +/- 0.70 ug/10^6 cells); type: functional; how it was run: as §1
MCF7 [8] = test: Effect on DNA level in human MCF7 cells assessed per 10 '6 cells at 2 ug/ml after 24 hrs (reference value: 6.80 +/- 0.70 ug/10^6 cells); type: functional; how it was run: as §1
MCF7 [9] = test: Effect on hydrogen peroxide level in human MCF7 cells assessed per mg protein at 5 ug/ml by Wolf's method after 24 hrs (reference value: 12.50 +/- 1.54 nmol/mg of protein); type: functional
MCF7 [10] = test: Effect on CAT level in human MCF7 cells assessed per mg protein at 2 ug/ml after 24 hrs (reference value: 7.90+/- 0.67 U/mg of protein); type: functional
MCF7 [11] = test: Effect on CAT level in human MCF7 cells assessed per mg protein at 20 ug/ml after 24 hrs (reference value: 7.90+/- 0.67 U/mg of protein); type: functional
MCF7 [12] = test: Effect on SOD level in human MCF7 cells assessed per mg protein at 20 ug/ml after 24 hrs (reference value: 27.61+/- 3.72 U/mg of protein); type: functional
MCF7 [13] = test: Effect on RNA level in human MCF7 cells assessed per 10 '6 cells at 10 ug/ml after 24 hrs (reference value: 11.50 +/- 0.70 ug/10^6 cells); type: functional; how it was run: as §1
MCF7 [14] = test: Increase in SOD level in human MCF7 cells; type: functional, cell-based
MCF7 [15] = test: Effect on glutathione peroxidase level in human MCF7 cells assessed per mg protein at 10 ug/ml after 24 hrs (reference value: 11.20 +/- 1.36 U/mg of protein); type: functional
MCF7 [16] = test: Decrease in DNA level in human MCF7 cells assessed per 10 '6 cells after 24 hrs relative to control; type: functional, cell-based; how it was run: as §1
MCF7 [17] = test: Antiproliferative activity against human MCF7 cells after 24 hrs by MTT assay; type: functional, cell-based; settings: for IC50: MCF7, 24 h
How it was run: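 MCF-7 cells (DMEM, 10% heat-inactivated FCS, penicillin/streptomycin, 37 °C, 5% CO2) plated at 0.65 × 10⁵ cells/well and given 24 h to attach. Exposed to compound or cisplatin at 2, 5, 10 or 20 µg/ml for 24 h at 37 °C. MTT added for 4 h, formazan dissolved in DMSO, absorbance read at 570 nm. Viability taken relative to untreated cells and IC50 derived.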

MCF7 [18] = test: Increase in hydrogen peroxide level in human MCF7 cells; type: functional, cell-based
MCF7 [19] = test: Effect on glutathione level in human MCF7 cells assessed per mg protein at 5 ug/ml by Ellman method after 24 hrs (reference value: 39.82 +/- 4.20 nmol/mg of protein); type: functional
MCF7 [20] = test: Effect on RNA level in human MCF7 cells assessed per 10 '6 cells at 5 ug/ml after 24 hrs (reference value: 11.50 +/- 0.70 ug/10^6 cells); type: functional; how it was run: as §1
MCF7 [21] = test: Decrease in glutathione level in human MCF7 cells; type: functional, cell-based
MCF7 [22] = test: Effect on glutathione peroxidase level in human MCF7 cells assessed per mg protein at 20 ug/ml after 24 hrs (reference value: 11.20 +/- 1.36 U/mg of protein); type: functional
MCF7 [23] = test: Effect on hydrogen peroxide level in human MCF7 cells assessed per mg protein at 20 ug/ml by Wolf's method after 24 hrs (reference value: 12.50 +/- 1.54 nmol/mg of protein); type: functional
MCF7 [24] = test: Effect on SOD level in human MCF7 cells assessed per mg protein at 2 ug/ml after 24 hrs (reference value: 27.61+/- 3.72 U/mg of protein); type: functional
MCF7 [25] = test: Effect on glutathione peroxidase level in human MCF7 cells assessed per mg protein at 2 ug/ml after 24 hrs (reference value: 11.20 +/- 1.36 U/mg of protein); type: functional
MCF7 [26] = test: Effect on CAT level in human MCF7 cells assessed per mg protein at 10 ug/ml after 24 hrs (reference value: 7.90+/- 0.67 U/mg of protein); type: functional
MCF7 [27] = test: Effect on RNA level in human MCF7 cells assessed per 10 '6 cells at 20 ug/ml after 24 hrs (reference value: 11.50 +/- 0.70 ug/10^6 cells); type: functional; how it was run: as §1
MCF7 [28] = test: Effect on CAT level in human MCF7 cells assessed per mg protein at 5 ug/ml after 24 hrs (reference value: 7.90+/- 0.67 U/mg of protein); type: functional
MCF7 [29] = test: Effect on DNA level in human MCF7 cells assessed per 10 '6 cells at 20 ug/ml after 24 hrs (reference value: 6.80 +/- 0.70 ug/10^6 cells); type: functional; how it was run: as §1
MCF7 [30] = test: Effect on glutathione level in human MCF7 cells assessed per mg protein at 2 ug/ml by Ellman method after 24 hrs (reference value: 39.82 +/- 4.20 nmol/mg of protein); type: functional
MCF7 [31] = test: Decrease in RNA level in human MCF7 cells assessed per 10 '6 cells after 24 hrs relative to control; type: functional, cell-based; how it was run: as §1
MCF7 [32] = test: Effect on hydrogen peroxide level in human MCF7 cells assessed per mg protein at 2 ug/ml by Wolf's method after 24 hrs (reference value: 12.50 +/- 1.54 nmol/mg of protein); type: functional
MCF7 [33] = test: Decrease in CAT level in human MCF7 cells; type: functional, cell-based
MCF7 [34] = test: Effect on DNA level in human MCF7 cells assessed per 10 '6 cells at 10 ug/ml after 24 hrs (reference value: 6.80 +/- 0.70 ug/10^6 cells); type: functional; how it was run: as §1
MCF7 [35] = test: Effect on glutathione peroxidase level in human MCF7 cells assessed per mg protein at 5 ug/ml after 24 hrs (reference value: 11.20 +/- 1.36 U/mg of protein); type: functional
MCF7 [36] = test: Effect on SOD level in human MCF7 cells assessed per mg protein at 10 ug/ml after 24 hrs (reference value: 27.61+/- 3.72 U/mg of protein); type: functional

Row | Compound | Activity (MCF7 [1]) | Activity (MCF7 [2]) | Activity (MCF7 [3]) | Activity (MCF7 [4]) | Activity (MCF7 [5]) | Activity (MCF7 [6]) | Activity (MCF7 [7]) | Activity (MCF7 [8]) | Activity (MCF7 [9]) | Activity (MCF7 [10]) | Activity (MCF7 [11]) | Activity (MCF7 [12]) | Activity (MCF7 [13]) | Activity (MCF7 [14]) | Activity (MCF7 [15]) | Activity (MCF7 [16]) | Activity (MCF7 [17]) | IC50 (MCF7 [17]) | Activity (MCF7 [18]) | Activity (MCF7 [19]) | also measured
1 | CCOCCSc1ncnc2c1cnn2-c1nc(C)nc2sc3c(c12)-c1ccccc1CC3 | 115 U/mg protein | Dose-dependent effect | 40 nmol | 20.25 nmol | 18.6 nmol | 4.2 µg/10^6 cells | 7.9 µg/10^6 cells | 4.6 µg/10^6 cells | 30.5 nmol | 5.2 U/mg protein | 3.2 U/mg protein | 251 U/mg protein | 6.5 µg/10^6 cells | Dose-dependent effect | 6 U/mg protein | Dose-dependent effect | Dose-dependent effect | 6.4 µg/mL (≈ 13.5 µM) | Dose-dependent effect | 25 nmol | Activity (MCF7 [20]): 7 µg/10^6 cells; Activity (MCF7 [21]): Dose-dependent effect; Activity (MCF7 [22]): 5.25 U/mg protein; Activity (MCF7 [23]): 55 nmol; Activity (MCF7 [24]): 85.7 U/mg protein; Activity (MCF7 [25]): 7.35 U/mg protein; Activity (MCF7 [26]): 4 U/mg protein; Activity (MCF7 [27]): 6.2 µg/10^6 cells; Activity (MCF7 [28]): 4.5 U/mg protein; Activity (MCF7 [29]): 3 µg/10^6 cells; Activity (MCF7 [30]): 30 nmol; Activity (MCF7 [31]): Dose-dependent effect; Activity (MCF7 [32]): 30.3 nmol; Activity (MCF7 [33]): Dose-dependent effect; Activity (MCF7 [34]): 3.75 µg/10^6 cells; Activity (MCF7 [35]): 7 U/mg protein; Activity (MCF7 [36]): 190 U/mg protein
2 | COCCSc1ncnc2c1cnn2-c1nc(C)nc2sc3c(c12)-c1ccccc1CC3 | 136 U/mg protein | Dose-dependent effect | 58.5 nmol | 18.75 nmol | 15.6 nmol | 3.44 µg/10^6 cells | 6.2 µg/10^6 cells | 4 µg/10^6 cells | 45.77 nmol | 3.9 U/mg protein | 2.1 U/mg protein | 310 U/mg protein | 5.21 µg/10^6 cells | Dose-dependent effect | 4 U/mg protein | Dose-dependent effect | Dose-dependent effect | 4.3 µg/mL (≈ 9.34 µM) | Dose-dependent effect | 20.95 nmol | Activity (MCF7 [20]): 5.72 µg/10^6 cells; Activity (MCF7 [21]): Dose-dependent effect; Activity (MCF7 [22]): 2.9 U/mg protein; Activity (MCF7 [23]): 66.8 nmol; Activity (MCF7 [24]): 105 U/mg protein; Activity (MCF7 [25]): 6 U/mg protein; Activity (MCF7 [26]): 3 U/mg protein; Activity (MCF7 [27]): 4.8 µg/10^6 cells; Activity (MCF7 [28]): 3.4 U/mg protein; Activity (MCF7 [29]): 2.5 µg/10^6 cells; Activity (MCF7 [30]): 23.6 nmol; Activity (MCF7 [31]): Dose-dependent effect; Activity (MCF7 [32]): 30.75 nmol; Activity (MCF7 [33]): Dose-dependent effect; Activity (MCF7 [34]): 2.96 µg/10^6 cells; Activity (MCF7 [35]): 5.65 U/mg protein; Activity (MCF7 [36]): 310 U/mg protein
3 | Cc1nc(-n2ncc3c(=S)[nH]cnc32)c2c3c(sc2n1)CCc1ccccc1-3 | 85.4 U/mg protein | Dose-dependent effect | 30.5 nmol | 29.11 nmol | 27 nmol | 5 µg/10^6 cells | 9.11 µg/10^6 cells | 5.3 µg/10^6 cells | 21.6 nmol | 6.33 U/mg protein | 4 U/mg protein | 181 U/mg protein | 7 µg/10^6 cells | Dose-dependent effect | 7.7 U/mg protein | Dose-dependent effect | Dose-dependent effect | 8 µg/mL (≈ 19.9 µM) | Dose-dependent effect | 33.12 nmol | Activity (MCF7 [20]): 7.9 µg/10^6 cells; Activity (MCF7 [21]): Dose-dependent effect; Activity (MCF7 [22]): 6.82 U/mg protein; Activity (MCF7 [23]): 46.37 nmol; Activity (MCF7 [24]): 77.9 U/mg protein; Activity (MCF7 [25]): 8.3 U/mg protein; Activity (MCF7 [26]): 4.9 U/mg protein; Activity (MCF7 [27]): 6.8 µg/10^6 cells; Activity (MCF7 [28]): 5.36 U/mg protein; Activity (MCF7 [29]): 4 µg/10^6 cells; Activity (MCF7 [30]): 39.9 nmol; Activity (MCF7 [31]): Dose-dependent effect; Activity (MCF7 [32]): 24.2 nmol; Activity (MCF7 [33]): Dose-dependent effect; Activity (MCF7 [34]): 4.76 µg/10^6 cells; Activity (MCF7 [35]): 7.9 U/mg protein; Activity (MCF7 [36]): 121 U/mg protein
